Marks after values point to notes of the source that are not given here.
What was measured:
[1] = test system: obese subjects with type 2 diabetes; assay: Postprandial plasma glucose after a standardized test meal; format: in vivo, human; details: n = 30; for Time to 10% of total glucose AUC / Time to 20% of total glucose AUC / Time to ΔGLUmax: 0.2 U/kg s.c. before standardized meal, obese T2DM, median
Method in brief: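 Same crossover, fasting, 0.2 U/kg s.c. premeal dosing and standardized 692-kcal meal. Plasma glucose was sampled at −20, −10 and 0 min, every 10 min to 2 h, then every 15 min to 6 h. AUCs used the linear trapezoidal rule; incremental AUCs and GLUmax used ANOVA (subject, treatment, sequence, period). Ratio 90% CIs used Fieller's theorem on untransformed data; times used Wilcoxon with Hodges–Lehmann 90% CI.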

[2] = Serum insulin analogue concentrations after subcutaneous bolus; format: in vivo, human; details: n = 30; for Time to fraction of total insulin AUC (10%) / Time to fraction of total insulin AUC (20%) / Tmax (time to peak insulin concentration) / Insulin AUC0–1 h/AUC0–6 h, geometric mean / Insulin AUC0–2 h/AUC0–6 h, arithmetic mean (value in brackets) / Insulin AUC0–2 h/AUC0–6 h, geometric mean / Insulin AUC0–4 h/AUC0–6 h, arithmetic mean (value in brackets) / Insulin AUC0–4 h/AUC0–6 h, geometric mean: 0.2 U/kg s.c. before standardized meal, obese T2DM; for Time to fraction of total insulin AUC (10%) / Time to fraction of total insulin AUC (20%) / Tmax (time to peak insulin concentration): median; for Insulin AUC0–1 h/AUC0–6 h, geometric mean / Insulin AUC0–2 h/AUC0–6 h, arithmetic mean (value in brackets) / Insulin AUC0–2 h/AUC0–6 h, geometric mean / Insulin AUC0–4 h/AUC0–6 h, arithmetic mean (value in brackets) / Insulin AUC0–4 h/AUC0–6 h, geometric mean: serum analogue
Method in brief: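 Same crossover and 0.2 U/kg s.c. premeal dosing in obese T2DM (n = 30). Serum test insulin analogue was measured by an analogue-specific kit at a central laboratory over 6 h. Non-compartmental analysis gave Cmax, Tmax and linear-trapezoidal AUC fractions. Ratios with 90% CI used ANOVA on ln-transformed data; times used Hodges–Lehmann 90% CI for median differences.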

NEFA = assay: Non-esterified fatty acid; format: in vivo, human; details: for Mean NEFA concentration after subsequent increase / Time of lowest mean NEFA concentration: 0.2 U/kg s.c. before standardized meal; for Mean NEFA concentration after subsequent increase: after the nadir, within 6-h period; for Time of lowest mean NEFA concentration / Mean NEFA concentration at start (before decrease): obese T2DM; for Mean NEFA concentration at start (before decrease): baseline
Method in brief: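 Obese T2DM adults (n = 30) fasted 12 h with oral agents withheld. In a randomized two-way crossover with a 7-day washout, they received 0.2 U/kg s.c. of test insulin analogue within 2 min before a 692-kcal meal (54% carbohydrate, 17% protein, 28% lipid) eaten within 30 min. Plasma NEFA was sampled from −20 min to 6 h by validated kit; mean profiles.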

[3] = test system: obese subjects with type 2 diabetes; assay: Hypoglycaemia and adverse events; format: in vivo, human; details: for Severe hypoglycaemia / Subjects with hypoglycaemia with blood glucose below 56 mg/dl / Subjects with an episode of hypoglycaemia 3–6 h after insulin administration: 0.2 U/kg s.c.; for Subjects with an episode of hypoglycaemia 3–6 h after insulin administration: blood glucose <70 mg/dl
[4] = subcutaneously injected; cited from earlier work
[5] = point estimate (90% CI), Fieller's Theorem, untransformed data
[6] = point estimate (90% CI), Hodges and Lehmann method
[7] = point estimate (90% CI), ln-transformed data

For insulin aspart, the “Time to 10% of total glucose AUC” value [1] was 40.0 ^† min, the “Time to 20% of total glucose AUC” value [1] was 65.0 ^† min and the “Time to ΔGLUmax” value [1] was 59.5 ^† min. For the same substance, the “Time to fraction of total insulin AUC (10%)” value [2] was 60.5 ^† min, the “Time to fraction of total insulin AUC (20%)” value [2] was 91.0 ^† min and the “Tmax (time to peak insulin concentration)” value [2] was 93.0 ^† min. The “Insulin AUC0–1 h/AUC0–6 h, geometric mean” value [2] was 11%, the “Insulin AUC0–2 h/AUC0–6 h, arithmetic mean (value in brackets)” value [2] was 3.6% and the “Insulin AUC0–2 h/AUC0–6 h, geometric mean” value [2] was 35%. For the same substance, the “Insulin AUC0–4 h/AUC0–6 h, arithmetic mean (value in brackets)” value [2] was 4.3%, the “Insulin AUC0–4 h/AUC0–6 h, geometric mean” value [2] was 77% and the “Mean NEFA concentration after subsequent increase” value (NEFA) was 0.31 mmol/L. The “Time of lowest mean NEFA concentration” value (NEFA) was 120 min, the “Mean NEFA concentration at start (before decrease)” value (NEFA) was 0.51 mmol/L and the Severe hypoglycaemia [3] was “no cases of severe hypoglycaemia requiring intervention”. For the same substance, the “Subjects with hypoglycaemia with blood glucose below 56 mg/dl” value [3] was “eight”, the “Subjects with an episode of hypoglycaemia 3–6 h after insulin administration” value [3] was 15 subjects and the “Time of the remaining hypoglycaemia episodes after administration” value ([3]; episodes outside 3–6 h, one value per episode) was 60 min.

In the case of insulin glulisine, the “Time to 10% of total glucose AUC” value [1] is reported as 40.0 ^† min, the “Time to 20% of total glucose AUC” value [1] is reported as 67.5 ^† min and the “Time to ΔGLUmax” value [1] is reported as 60.0 ^† min. For the same substance, the “GLUmax, mean ratio glulisine/aspart” value [1, 5] was 94% (90–99), the “Glucose AUC0–1 h, mean ratio glulisine/aspart” value [1, 5] was 94% (90–99) and the “Glucose AUC0–1 h/AUC0–6 h, mean ratio glulisine/aspart” value [1, 5] was 95% (92–99). For the same substance, the “Glucose AUC0–2 h/AUC0–6 h, mean ratio glulisine/aspart” value [1, 5] was 96% (94–99), the “Glucose AUC0–4 h/AUC0–6 h, mean ratio glulisine/aspart” value [1, 5] was 99% (97–100) and the “Glucose AUC0–6 h, mean ratio glulisine/aspart” value [1, 5] was 98% (95–104). For the same substance, the “ΔGLUmax, mean ratio glulisine/aspart” value [1, 5] was 81% (70–100), the “Time to 10% of total glucose AUC, median difference glulisine vs aspart” value [1, 6] was -2 min and the “Time to 20% of total glucose AUC, median difference glulisine vs aspart” value [1, 6] was 0 (−4 to 3) min. For the same substance, the “Time to ΔGLUmax, median difference glulisine vs aspart” value [1, 6] was -5 min, the “GLUmax, mean difference glulisine vs aspart” value ([1]; point estimate (90% CI), analysis of variance, untransformed data) was -11 mg/dL and the “Time to fraction of total insulin AUC (10%)” value [2] was 60.0 ^† min. The “Time to fraction of total insulin AUC (20%)” value [2] was 90.0 ^† min, the “Tmax (time to peak insulin concentration)” value [2] was 120.0 ^† min and the “Tmax, median difference glulisine vs aspart” value [2, 6] was 17 min. For the same substance, the “Insulin AUC0–1 h/AUC0–6 h, mean ratio glulisine/aspart” value [2, 7] was 127% (106–152), the “Insulin AUC0–2 h/AUC0–6 h, mean ratio glulisine/aspart” value [2, 7] was 103% (95–110) and the “Insulin AUC0–4 h/AUC0–6 h, mean ratio glulisine/aspart” value [2, 7] was 101% (99–103). For the same substance, the “Insulin AUC0–1 h/AUC0–6 h, geometric mean” value [2] was 14%, the “Insulin AUC0–2 h/AUC0–6 h, arithmetic mean (value in brackets)” value [2] was 3.6% and the “Insulin AUC0–2 h/AUC0–6 h, geometric mean” value [2] was 36%. The “Insulin AUC0–4 h/AUC0–6 h, arithmetic mean (value in brackets)” value [2] was 4.3%, the “Insulin AUC0–4 h/AUC0–6 h, geometric mean” value [2] was 78% and the “Mean NEFA concentration after subsequent increase” value (NEFA) was 0.32 mmol/L. The “Time of lowest mean NEFA concentration” value (NEFA) was 180 min, the “Mean NEFA concentration at start (before decrease)” value (NEFA) was 0.50 mmol/L and the Severe hypoglycaemia [3] was “no cases of severe hypoglycaemia requiring intervention”. For the same substance, the “Subjects with hypoglycaemia with blood glucose below 56 mg/dl” value [3] was “Five” and the “Subjects with an episode of hypoglycaemia 3–6 h after insulin administration” value [3] was 10 subjects.

In the case of regular human insulin [RHI], the Duration of action [4] is listed as over 8 h and the “Time of peak effect after dosing” value [4] is listed as 3 h.

— publication PMC3132447 (Diabetes, Obesity & Metabolism, 2011)
